Reference: ChEMBL document CHEMBL1641448, “2-Hydroxycurcuminoid induces apoptosis of human tumor cells through the reactive oxygen species-mitochondria pathway” (2011)
Active and inactive are the calls of the source. The rule behind the calls is not given here.

Tests used:
SW-620 [1] = test: Induction of apoptosis in human SW620 cells assessed as decrease in mitochondrial membrane potential after 6 to 12 hrs; type: functional, cell-based
In short: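 Mitochondrial membrane potential in SW620 cells was followed as the red:green ratio (A590:A520) over 6–12 h of treatment.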

MCF-10A = test: Induction of cell cycle arrest in human MCF10A cells assessed as accumulation at G0/G1 phase at 10 uM after 15 hrs by propidium iodide cytofluorimetric analysis; type: functional, cell-based
SW-620 [2] = test: Induction of apoptosis in human SW620 cells assessed as caspase 3 activation at 10 uM by fluorescence microscopy in presence of N-acetyl-cysteine; type: functional, cell-based
[3] = system: MDA-MB-231 (Homo sapiens); test: Induction of apoptosis in human MDA-MB-231 cells assessed as change in cell morphology at 10 uM by fluorescence microscopy in presence of N-acetyl-cysteine
SW-620 [4] = test: Induction of ROS generation in human SW620 cells at 20 uM after 2 hrs relative to control; type: functional
In short: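 SW620 cells were treated for 2 h. Intracellular ROS was read fluorimetrically with the DCF-DA probe (excitation 485 nm, emission 535 nm) and compared with DMSO-treated cells.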

SW-620 [5] = test: Induction of apoptosis in human SW620 cells assessed as PARP degradation at 10 uM by fluorescence microscopy; type: functional, cell-based
SW-620 [6] = test: Cytotoxicity against human SW620 cells after 48 hrs […]; type: functional; details: SW-620, 48 h
In short: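 SW620 human colorectal tumor cells were exposed to a range of concentrations for 48 h. Cells were counted and GI50 was derived from growth inhibition.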

SW-620 [7] = test: Induction of apoptosis in human SW620 cells assessed as late apoptotic cells at 20 uM by annexin-V/propidium iodide staining; type: functional
In short: (§1)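 SW620 cells were treated for 48 h with or without 1 mM NAC. Cells were stained with annexin V and propidium iodide, and the apoptotic distribution was determined by flow cytometry.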

SW-620 [8] = test: Induction of cell cycle arrest in human SW620 cells assessed as accumulation at G2/M phase at 10 uM after 15 hrs by propidium iodide cytofluorimetric analysis; type: functional, cell-based
SW-620 [9] = test: Induction of apoptosis in human SW620 cells assessed as caspase 3 activation at 10 uM by fluorescence microscopy; type: functional, cell-based
SW-620 [10] = test: Induction of apoptosis in human SW620 cells assessed as late apoptotic cells at 10 uM by annexin-V/propidium iodide staining in presence of N-acetyl-cysteine; type: functional; in short: as §1
HCT-116 = test: Cytotoxicity against human HCT116 cells after 48 hrs by WST1 assay; type: functional, cell-based
SW-620 [11] = test: Induction of apoptosis in human SW620 cells assessed as release of mitochondrial cytochrome c release to cytosol upto 48 hrs; type: functional, cell-based
In short: (§2)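 SW620 cells were treated for the indicated time intervals. Cytosolic and membrane fractions were separated by subcellular fractionation, and Bax and cytochrome c levels in each fraction were read by Western blot.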

[12] = system: MDA-MB-231 (Homo sapiens); test: Induction of apoptosis in human MDA-MB-231 cells assessed as change in cell morphology at 10 uM by fluorescence microscopy
SW-620 [13] = test: Induction of apoptosis in human SW620 cells assessed as increase in translocation of Bax to cytosol upto 48 hrs; type: functional, cell-based; details: in the assay text read “to membrane fraction” for “to cytosol”; in short: as §2
SW-620 [14] = test: Induction of apoptosis in human SW620 cells assessed as PARP degradation at 10 uM by fluorescence microscopy in presence of N-acetyl-cysteine; type: functional, cell-based
SW-620 [15] = test: Induction of apoptosis in human SW620 cells assessed as late apoptotic cells at 10 uM by annexin-V/propidium iodide staining; type: functional; in short: as §1
DLD-1 = test: Cytotoxicity against human DLD1 cells after 48 hrs by WST1 assay; type: functional, cell-based
MDA-MB-231 = test: Induction of ROS generation in human MDA-MB-231 cells at 20 uM by fluorescence microscopy in presence of N-acetyl-cysteine; type: functional, cell-based

## CC(C)(C(=O)/C=C/c1ccccc1O)C(=O)/C=C/c1ccccc1O
SW-620 [1]
  Activity: Active
MCF-10A
  Activity: Active
SW-620 [2]
  Activity: inactive
[3]
  Activity: inactive
SW-620 [4]
  fold change (FC): 1.5
SW-620 [5]
  Activity: Active
SW-620 [6]
  GI50: 7 µM
SW-620 [7]
  Activity: 78.77%
SW-620 [8]
  Activity: Active
SW-620 [9]
  Activity: Active
SW-620 [10]
  Activity: 24.25%
HCT-116
  Activity: Active
SW-620 [11]
  Activity: Active
[12]
  Activity: Active
SW-620 [13]
  Activity: Active
SW-620 [14]
  Activity: inactive
SW-620 [15]
  Activity: 73.53%
DLD-1
  Activity: Active

## COc1cc(/C=C/C(=O)CC(=O)/C=C/c2ccc(O)c(OC)c2)ccc1O [CURCUMIN]
SW-620 [6]
  GI50: 32 µM

## O=C(/C=C(O)/C=C/c1ccccc1O)/C=C/c1ccccc1O
SW-620 [4]
  fold change (FC): 1.5
SW-620 [6]
  GI50: 35 µM

## CC(=O)/C=C(O)/C=C/c1ccccc1O
SW-620 [4]
  fold change (FC): 1.5

## CC(=O)C(C)(C)C(=O)/C=C/c1ccccc1O
SW-620 [4]
  fold change (FC): 1.5
SW-620 [6]
  GI50: 40 µM

## CC(C)C(=O)/C=C/c1ccccc1O
SW-620 [4]
  fold change (FC): 1.5

## COc1cc(/C=C/C(=O)C(C)(C)C(=O)/C=C/c2ccc(O)c(OC)c2)ccc1O
SW-620 [6]
  GI50: 7 µM

## O=C/C=C/c1ccccc1O [2-HYDROXYCINNAMALDEHYDE]
MDA-MB-231
  Activity: inactive
SW-620 [4]
  fold change (FC): 1.5
SW-620 [6]
  GI50: 15 µM

## CC(=O)/C=C/c1ccccc1O
SW-620 [4]
  fold change (FC): 1.5
